Results: ChEMBL document CHEMBL5260824, “9-Deazapurines as Broad-Spectrum Inhibitors of the ABC Transport Proteins P-Glycoprotein, Multidrug Resistance-Associated Protein 1, and Breast Cancer Resistance Protein” (J Med Chem, 2017)
pEC50, pIC50: −log10 of the molar value.

Columns and labels:
[1] = tested on: H69AR; assay: Reversal of drug resistance in human NCI-H69AR cells expressing MRP1; type: functional, cell-based
How it was run: (§1)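 Cells seeded per well (A2780/ADR 8,000; H69AR 20,000; MDCK II BCRP 3,000) with test compound at 1, 10 or 100 µM solutions added before cells. Daunorubicin (P-gp, MRP1) or SN-38 (BCRP) added to final 10 nM–10 µM. 72 h at 37 °C, then MTT viability read at 570 nm. GI50 from variable-slope nonlinear fits, compared with parental lines; three independent experiments in duplicate.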

[2] = Reversal of drug resistance in dog MDCK-II-BCRP cells expressing BCRP; type: functional, cell-based, Canis lupus familiaris; how it was run: as §1
[3] = Reversal of Daunorubicin resistance in human A2780 ADR cells assessed as Daunorubicin GI50 at 0.1 uM measured for 72 hrs by MTT assay; type: functional
How it was run: (§2)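 Reversal assay: resistant lines (A2780/ADR, H69AR, MDCK II BCRP) and parental lines seeded as for MTT assay with modulator solutions of 1, 10 and 100 µM added (final 0.1, 1, 10 µM) and daunorubicin (P-gp, MRP1) or SN-38 (BCRP) at final 10 nM–10 µM. 72 h, MTT read-out; GI50 by variable-slope fit. Resistance factor = resistant/sensitive GI50; potentiation factor = GI50 without/with modulator.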

[4] = Reversal of Daunorubicin resistance in human A2780 ADR cells assessed as Daunorubicin GI50 at 1 uM measured for 72 hrs by MTT assay; type: functional; how it was run: as §2
[5] = tested on: H69AR; assay: Reversal of Daunorubicin resistance in human NCI-H69AR cells assessed as Daunorubicin GI50 at 1 uM measured for 72 hrs by MTT assay; type: functional; how it was run: as §2
[6] = Reversal of SN-38 resistance in dog MDCK-II-BCRP cells assessed as SN-38 GI50 at 1 uM measured for 72 hrs by MTT assay; type: functional; settings: Canis lupus familiaris; how it was run: as §2
[7] = Reversal of Daunorubicin resistance in human A2780 ADR cells assessed as Daunorubicin GI50 at 10 uM measured for 72 hrs by MTT assay; type: functional; how it was run: as §2
[8] = Reversal of SN-38 resistance in dog MDCK-II-BCRP cells assessed as SN-38 GI50 at 10 uM measured for 72 hrs by MTT assay; type: functional; settings: Canis lupus familiaris; how it was run: as §2
[9] = target: Multidrug resistance-associated protein 1 (Homo sapiens, UniProt P33527); assay: Inhibition of MRP1 in human NCI-H69AR cells incubated for 180 mins in presence of daunorubicin by flow cytometry analysis; type: cell-based
Sequence of Multidrug resistance-associated protein 1 (P33527 whole entry): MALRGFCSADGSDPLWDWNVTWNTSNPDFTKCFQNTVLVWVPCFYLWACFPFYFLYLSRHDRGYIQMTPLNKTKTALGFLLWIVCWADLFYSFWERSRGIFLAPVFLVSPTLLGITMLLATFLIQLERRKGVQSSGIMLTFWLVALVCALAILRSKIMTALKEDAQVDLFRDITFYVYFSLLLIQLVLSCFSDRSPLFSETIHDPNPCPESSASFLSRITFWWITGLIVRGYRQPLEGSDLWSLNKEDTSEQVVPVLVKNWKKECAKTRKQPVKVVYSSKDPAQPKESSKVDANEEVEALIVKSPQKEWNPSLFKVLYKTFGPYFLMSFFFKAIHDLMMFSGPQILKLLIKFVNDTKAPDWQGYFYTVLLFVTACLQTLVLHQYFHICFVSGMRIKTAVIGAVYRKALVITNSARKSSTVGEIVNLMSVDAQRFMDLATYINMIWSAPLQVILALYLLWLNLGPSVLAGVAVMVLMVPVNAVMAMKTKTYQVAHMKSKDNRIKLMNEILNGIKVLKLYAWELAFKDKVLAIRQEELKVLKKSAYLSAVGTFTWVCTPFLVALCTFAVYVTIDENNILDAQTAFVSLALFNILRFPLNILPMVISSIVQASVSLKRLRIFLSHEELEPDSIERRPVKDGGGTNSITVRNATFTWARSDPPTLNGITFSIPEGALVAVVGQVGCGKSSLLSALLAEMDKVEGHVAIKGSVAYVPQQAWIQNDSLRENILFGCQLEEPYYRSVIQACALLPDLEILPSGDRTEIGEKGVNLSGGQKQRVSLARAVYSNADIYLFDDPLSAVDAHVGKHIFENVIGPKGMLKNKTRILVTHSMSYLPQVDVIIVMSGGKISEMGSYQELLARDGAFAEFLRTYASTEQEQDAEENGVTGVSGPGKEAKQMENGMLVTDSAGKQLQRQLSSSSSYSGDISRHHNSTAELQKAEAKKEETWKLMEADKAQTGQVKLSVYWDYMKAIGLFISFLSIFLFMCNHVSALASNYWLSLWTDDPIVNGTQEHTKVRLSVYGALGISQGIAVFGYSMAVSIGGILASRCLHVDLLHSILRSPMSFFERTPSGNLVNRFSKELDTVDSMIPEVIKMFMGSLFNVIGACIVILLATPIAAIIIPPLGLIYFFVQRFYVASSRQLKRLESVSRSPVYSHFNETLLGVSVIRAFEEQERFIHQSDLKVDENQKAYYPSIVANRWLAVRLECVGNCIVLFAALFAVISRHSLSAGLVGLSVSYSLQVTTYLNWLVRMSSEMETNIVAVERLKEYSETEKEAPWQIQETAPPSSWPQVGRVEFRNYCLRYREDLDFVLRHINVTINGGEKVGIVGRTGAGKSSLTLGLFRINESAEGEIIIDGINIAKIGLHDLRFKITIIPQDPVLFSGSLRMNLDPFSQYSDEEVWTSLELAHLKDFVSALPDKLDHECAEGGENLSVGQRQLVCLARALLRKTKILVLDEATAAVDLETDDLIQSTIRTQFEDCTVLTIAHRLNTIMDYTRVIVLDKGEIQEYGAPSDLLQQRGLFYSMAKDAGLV
How it was run: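 H69AR cells (doxorubicin-selected small cell lung cancer, RPMI-1640/20% FBS), about 60,000 per well, preincubated 15 min with compound (100 nM–100 µM added solutions, in unsupplemented medium), then daunorubicin (30 µM solution added); steady state after 180 min, 37 °C, 5% CO2. Cells resuspended; flow cytometry, 488 nm excitation, FL3 (≥670 nm). Reference inhibitor 75 at 10 µM = 100%; Imax relative to it.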

[10] = target: P-gp (ABCB1) (Homo sapiens, UniProt P08183); assay: Inhibition of P-gp (unknown origin) at 10 uM incubated for 30 mins by calcein AM analysis relative to control; settings: probe calcein AM
Sequence of P-gp (ABCB1) (Homo sapiens, UniProt P08183) (P08183 whole entry): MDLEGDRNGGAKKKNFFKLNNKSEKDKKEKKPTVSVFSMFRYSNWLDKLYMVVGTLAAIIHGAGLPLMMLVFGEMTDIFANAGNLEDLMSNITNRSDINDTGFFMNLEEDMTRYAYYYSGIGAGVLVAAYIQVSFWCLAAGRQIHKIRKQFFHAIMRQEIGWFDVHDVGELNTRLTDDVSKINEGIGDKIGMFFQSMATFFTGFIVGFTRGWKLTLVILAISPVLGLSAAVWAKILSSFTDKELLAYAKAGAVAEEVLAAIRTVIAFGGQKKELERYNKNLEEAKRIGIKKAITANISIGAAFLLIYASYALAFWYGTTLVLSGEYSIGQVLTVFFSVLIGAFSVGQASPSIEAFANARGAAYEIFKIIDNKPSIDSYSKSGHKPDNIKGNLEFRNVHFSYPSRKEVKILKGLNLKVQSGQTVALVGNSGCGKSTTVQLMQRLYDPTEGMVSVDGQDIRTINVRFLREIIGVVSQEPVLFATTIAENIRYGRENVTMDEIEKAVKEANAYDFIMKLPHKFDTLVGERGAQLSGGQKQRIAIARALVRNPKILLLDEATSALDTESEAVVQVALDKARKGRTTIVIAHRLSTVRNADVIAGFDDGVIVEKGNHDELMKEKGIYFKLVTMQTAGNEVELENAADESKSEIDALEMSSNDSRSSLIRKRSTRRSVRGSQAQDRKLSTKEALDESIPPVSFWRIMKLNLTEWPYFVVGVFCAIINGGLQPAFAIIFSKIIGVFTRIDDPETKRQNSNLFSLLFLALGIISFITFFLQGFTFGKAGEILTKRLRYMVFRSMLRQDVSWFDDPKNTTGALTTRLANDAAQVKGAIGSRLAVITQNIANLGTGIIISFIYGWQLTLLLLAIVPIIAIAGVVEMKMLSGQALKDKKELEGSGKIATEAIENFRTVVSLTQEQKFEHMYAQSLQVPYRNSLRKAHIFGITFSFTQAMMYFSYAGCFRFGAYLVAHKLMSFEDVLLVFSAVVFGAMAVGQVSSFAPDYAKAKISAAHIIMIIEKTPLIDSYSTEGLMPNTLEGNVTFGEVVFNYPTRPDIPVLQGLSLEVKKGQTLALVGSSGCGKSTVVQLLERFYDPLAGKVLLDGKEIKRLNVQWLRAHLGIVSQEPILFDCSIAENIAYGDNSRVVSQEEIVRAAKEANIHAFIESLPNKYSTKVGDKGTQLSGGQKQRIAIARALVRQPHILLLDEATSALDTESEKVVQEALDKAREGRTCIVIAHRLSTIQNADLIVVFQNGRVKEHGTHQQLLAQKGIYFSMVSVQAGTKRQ
How it was run: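 A2780/ADR cells (doxorubicin-selected, P-gp overexpressing), about 30,000 per well in Krebs-HEPES buffer pH 7.4, incubated 30 min at 37 °C with compound (100 nM–100 µM added solutions). Calcein AM (3.125 µM solution added) then fluorescence read every 60 s at 37 °C, ex 485/em 520 nm; slope over minutes 5–30 plotted vs log concentration. Cyclosporine A 10 µM = 100% inhibition, buffer = 0%.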

[11] = Antiproliferative activity against human A2780 ADR cells assessed as reduction in cell viability measured for 72 hrs bt MTT assay; type: functional
[12] = tested on: P-gp (ABCB1); assay: Therapeutic index, ratio of GI50 for antiproliferative activity against human A2780 ADR cells to IC50 for inhibition of P-gp (unknown origin); type: toxicity, cell-based
How it was run: (§3)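 Ratio of MTT-assay GI50 to transport-inhibition IC50, both in the resistant line. GI50 comes from 72 h exposure at 37 °C to dilutions up to 1000 µM, with medium as 100% and 10% DMSO as 0% viability. IC50 comes from calcein AM (A2780/ADR), daunorubicin (H69AR) or pheophorbide A (MDCK II BCRP) accumulation.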

[13] = tested on: BCRP (ABCG2); assay: Therapeutic index, ratio of GI50 for antiproliferative activity against dog MDCK-II-BCRP cells to IC50 for inhibition of BCRP (unknown origin) expressed in dog MDCK-II cells; type: toxicity, cell-based; how it was run: as §3
[14] = Inhibition of daunorubicin sensitive human A2780 ADR cells expressing P-gp measured for 72 hrs by MTT assay; type: functional; how it was run: as §2
[15] = Potentiation factor, ratio of GI50 for daunorubicin resistant human A2780 ADR cells expressing P-gp cells to GI50 for reversal of daunorubicin resistance in human A2780 ADR cells assessed as daunorubicin GI50 at 10 uM (reference value: 1 uM); type: functional; how it was run: as §2
[16] = tested on: H69AR; assay: Potentiation factor, ratio of GI50 for daunorubicin resistant human NCI-H69AR cells expressing MRP1 cells to GI50 for reversal of daunorubicin resistance in human NCI-H69AR cells assessed as daunorubicin GI50 at 1 uM (reference value: 1 uM); type: functional; how it was run: as §2
[17] = Potentiation factor, ratio of GI50 for SN-38 resistant dog MDCK-II-BCRP cells expressing BCRP cells to GI50 for reversal of SN-38 resistance in dog MDCK-II-BCRP cells assessed as SN-38 GI50 at 0.1 uM (reference value: 1 uM); type: functional, Canis lupus familiaris; how it was run: as §2
[18] = Potentiation factor, ratio of GI50 for SN-38 resistant dog MDCK-II-BCRP cells expressing BCRP cells to GI50 for reversal of SN-38 resistance in dog MDCK-II-BCRP cells assessed as SN-38 GI50 at 1 uM (reference value: 1 uM); type: functional, Canis lupus familiaris; how it was run: as §2
[19] = Potentiation factor, ratio of GI50 for SN-38 resistant dog MDCK-II-BCRP cells expressing BCRP cells to GI50 for reversal of SN-38 resistance in dog MDCK-II-BCRP cells assessed as SN-38 GI50 at 10 uM (reference value: 1 uM); type: functional, Canis lupus familiaris; how it was run: as §2
[20] = Sensitization of human A2780 ADR cells expressing P-gp assessed as maximal sensitivity at 10 uM relative to control; type: functional
How it was run: (§4)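 Resistant lines were exposed to daunorubicin (A2780/ADR, H69AR) or SN-38 (MDCK II BCRP) over 10 nM–10 µM final, with or without modulator, for 72 h. Viability was read by MTT. Potentiation factor is GI50 without modulator over GI50 with modulator. Maximal sensitization is pf at 10 µM divided by the native resistance factor, in percent.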

[21] = tested on: H69AR; assay: Sensitization of human NCI-H69AR cells expressing MRP1 assessed as maximal sensitivity at 10 uM relative to control; type: functional; how it was run: as §4
[22] = Sensitization of dog MDCK-II-BCRP cells expressing BCRP assessed as maximal sensitivity at 10 uM relative to control

For `N#Cc1cn(CCCc2ccccc2)c2c(N3CCN(CCc4c[nH]c5ccccc45)CC3)ncnc12`, the pEC50 [1] was 6.02, the pEC50 [2] was 6.32 and the GI50 [3] was 286 nM. For the same compound, the GI50 [4] was 58 nM, the GI50 [5] was 1170 nM and the GI50 [6] was 211 nM. The GI50 [7] was 44 nM, the GI50 [8] was 61 nM and the pIC50 [9] was 6.30. The inhibition at 0.5 h, 10 µM [10] was over 25%, the GI50 [11] was 13700 nM and the selectivity ratio [12] was 9.4. For the same compound, the selectivity ratio [13] was 14, the GI50 [14] was 10 nM and the RatioGI50 [15] was 13. The PF [16] was 3.3, the PF [17] was 1.9 and the PF [18] was 8.1. The PF [19] was 28, the Activity [20] was 24% and the Activity [21] was 81%. It also gave an Activity [22] of 140%.
